The subject of series [1] is Escherichia coli. As to the kind of experiment: Antibacterial activity against Escherichia coli expressing CTX-M-15/TEM-1 assessed as concentration required to restore ceftibuten activity incubated for 16 to 20 hrs in presence of 1 ug/ml ceftibuten by broth microdilution method. The format is functional. To be noted: time 16-20 hrs.
Series [2] deals with Klebsiella pneumoniae. Nature of the series: Antibacterial activity against Klebsiella pneumoniae 156309 expressing SHV-11/TEM-1/KPC-2 assessed as concentration required to restore ceftibuten activity incubated for 16 to 20 hrs in presence of 1 ug/ml ceftibuten by broth microdilution method. Type of series: functional. To be noted: time 16-20 hrs.
Series [3] can be described thus: Inhibition of bacterial beta-lactamase OXA-48 using nitrocefin as substrate preincubated for 15 mins followed by substrate addition and measured after 10 mins by spectrophotometric analysis. Also noted: species or system Bacteria. Summed up: (§1)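 IC50 is the mean of duplicate runs on separate days. A run was repeated automatically if it differed by more than 20% from the previous result.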

Series [4] concerns Klebsiella pneumoniae. As to the kind of experiment: Antibacterial activity against Klebsiella pneumoniae 196477 expressing AmpC/CMY-2/TEM-1/CTX-M-15 assessed as concentration required to restore ceftibuten activity incubated for 16 to 20 hrs in presence of 1 ug/ml ceftibuten by broth microdilution method. Type of series: functional. To be noted: time 16-20 hrs.
Series [5] deals with Escherichia coli. Nature of the series: Antibacterial activity against Escherichia coli 786978 expressing KPC assessed as concentration required to restore ceftibuten activity incubated for 16 to 20 hrs in presence of 1 ug/ml ceftibuten by broth microdilution method. The format is functional. The conditions noted are these: time 16-20 hrs.
Series [6] is described as follows: Inhibition of bacterial beta-lactamase AmpC using nitrocefin as substrate preincubated for 15 mins followed by substrate addition and measured after 10 mins by spectrophotometric analysis. Also noted: species or system Bacteria. Summed up:
as §1

The test system of series [7] is Klebsiella pneumoniae. As to the kind of experiment: Antibacterial activity against Klebsiella pneumoniae expressing OXA-48 assessed as concentration required to restore ceftibuten activity incubated for 16 to 20 hrs in presence of 1 ug/ml ceftibuten by broth microdilution method. The format is functional. To be noted: time 16-20 hrs.
Series [8] is described as follows: Inhibition of bacterial beta-lactamase KPC-2 using imipenem as substrate preincubated for 15 mins followed by substrate addition and measured after 10 mins by spectrophotometric analysis. Also noted: species or system Bacteria. Summed up: as §1
Series [9] in a line: Inhibition of bacterial beta-lactamase SHV-5 using cefotaxime as substrate preincubated for 15 mins followed by substrate addition and measured after 10 mins by spectrophotometric analysis. Also noted: species or system Bacteria. Summed up:
as §1

The subject of series [10] is Klebsiella pneumoniae. As to the kind of experiment: Antibacterial activity against Klebsiella pneumoniae expressing SHV-12/TEM-1 assessed as concentration required to restore ceftibuten activity incubated for 16 to 20 hrs in presence of 1 ug/ml ceftibuten by broth microdilution method. The format is functional. The conditions noted are these: time 16-20 hrs.
For series [11], the system named is Escherichia coli. Nature of the series: Antibacterial activity against Escherichia coli J53 expressing SHV-5/TEM-1/AmpC assessed as concentration required to restore ceftibuten activity incubated for 16 to 20 hrs in presence of 1 ug/ml ceftibuten by broth microdilution method. Type of series: functional. The conditions noted are these: time 16-20 hrs.
Series [12] relates to Escherichia coli. As to the kind of experiment: Antibacterial activity against Escherichia coli 664507 expressing OXA-48 assessed as concentration required to restore ceftibuten activity incubated for 16 to 20 hrs in presence of 1 ug/ml ceftibuten by broth microdilution method. The format is functional. To be noted: time 16-20 hrs. Summed up: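 Tested against a 25-strain challenge panel of clinical E. coli and K. pneumoniae isolates carrying ESBL (n = 5), KPC (n = 11), class C (n = 4) or OXA-48 (n = 5) β-lactamases. Ceftibuten was held at 1 μg/mL while the BLI concentration varied. The read-out was the BLI concentration that rescued ceftibuten activity.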

Series [13] in a line: Oral bioavailability in rat at 10 mg/kg administered as cassette dose measured by UPLC-MS/MS. Type of series: ADME, organism-based. To be noted: in vivo. Summed up: (§2)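 Ester prodrugs are given to rats by oral gavage, some as a cassette with another ester. F is the percent absolute oral bioavailability of the parent, corrected for the MW difference between prodrug and parent.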

Series [14] in a line: Oral bioavailability in rat at 3 mg/kg administered as cassette dose measured by UPLC-MS/MS. The format is ADME, organism-based. The conditions noted are these: in vivo. Summed up: as §2
Where [15] appears, read: 10 mg/kg, in the assay text read “measured” for “administered as cassette dose measured”.

With `CS(=O)(=O)NCCC(=O)N[C@H]1Cc2cccc(C(=O)O)c2OB1O`, the Activity worked out at 0.12 µg/mL in the series on Escherichia coli [1]; 1 µg/mL in the series with Klebsiella pneumoniae [2]; 0.03 µg/mL in the series on Klebsiella pneumoniae [4]; 0.5 µg/mL with Escherichia coli [5]; 2 µg/mL in the series with Klebsiella pneumoniae [7]; 0.016 µg/mL in the series on Klebsiella pneumoniae [10]. For the same compound, the Activity with Escherichia coli [11] was determined as 0.016 µg/mL; with Escherichia coli [12] it was 0.03 µg/mL. Also, the IC50 was determined as 4670 nM in [3], 5 nM in series [6], 28 nM in series [8] and 12 nM in [9].

`CCC(=O)N[C@H]1Cc2cccc(C(=O)OCOC(C)=O)c2OB1O`: the bioavailability in series [13] is 10%.

In series [14], `CCOC(=O)c1cccc2c1OB(O)[C@@H](NC(=O)CCNS(N)(=O)=O)C2` came in with a bioavailability of less than 5%.

As to `O=C(CCC(F)(F)F)N[C@H]1Cc2cccc(C(=O)O)c2OB1O`, the Activity in the series with Escherichia coli [1] was determined as 1 µg/mL; in the series with Klebsiella pneumoniae [2], 2 µg/mL; in the series with Klebsiella pneumoniae [4], 0.5 µg/mL; with Escherichia coli [5], 1 µg/mL; with Klebsiella pneumoniae [7], 8 µg/mL; in the series on Klebsiella pneumoniae [10], 0.06 µg/mL. The Activity amounted to 0.03 µg/mL with Escherichia coli [11] and 0.25 µg/mL with Escherichia coli [12]. For the same compound, the IC50 is 1620 nM in series [3], 9 nM in series [6], 43 nM in series [8] and 8 nM in [9].

For `CCOC(=O)c1cccc2c1OB(O)[C@@H](NC(=O)CC)C2`, the bioavailability in [14] was less than 5%.

In turn, `CCC(=O)N[C@H]1Cc2cccc(C(=O)OCOC(=O)OC3CCCC3)c2OB1O` yielded a bioavailability in series [13] of 24%.

On to `CC(=O)CCC(=O)N[C@H]1Cc2cccc(C(=O)OCOC(=O)C(C)(C)C)c2OB1O`, for which the bioavailability in [13] (setting [15]) turned out to be 95%.

With `CCOC(=O)c1cccc2c1OB(O)[C@@H](NC(=O)CCC(N)=O)C2`, the bioavailability in series [14] is less than 5%.

As to `CCOC(C)(C)C(=O)OCOC(=O)c1cccc2c1OB(O)[C@@H](NC(=O)CC)C2`, the bioavailability in series [13] came out at 28%.

As to `CCC(=O)N[C@H]1Cc2cccc(C(=O)OCOC(=O)C3CCCC3)c2OB1O`, the bioavailability in series [13] is 19%.

With `CC(C)(C)C(=O)OCOC(=O)c1cccc2c1OB(O)[C@@H](NC(=O)CCC(N)=O)C2`, in series [14], the bioavailability was less than 5%.

The compound `CCC(=O)N[C@H]1Cc2cccc(C(=O)OCOC(=O)OC(CC)CC)c2OB1O` displayed a bioavailability in series [13] of 33%.

As for `NS(=O)(=O)CCC(=O)N[C@H]1Cc2cccc(C(=O)O)c2OB1O`, the Activity was 0.25 µg/mL in the series with Escherichia coli [1]; 2 µg/mL with Klebsiella pneumoniae [2]; 0.03 µg/mL in the series with Klebsiella pneumoniae [4]; 1 µg/mL in the series on Escherichia coli [5]; 2 µg/mL with Klebsiella pneumoniae [7]; 0.06 µg/mL in the series on Klebsiella pneumoniae [10]. In addition, the Activity with Escherichia coli [11] and in the series with Escherichia coli [12] was 0.12 µg/mL throughout. Moreover, the IC50 is 8550 nM in series [3], 3 nM in series [6], 35 nM in series [8] and 8 nM in series [9].

Regarding `N#CCCC(=O)N[C@H]1Cc2cccc(C(=O)O)c2OB1O`, the Activity in the series on Escherichia coli [1] is 0.12 µg/mL; with Klebsiella pneumoniae [2] it was 2 µg/mL; in the series on Klebsiella pneumoniae [4] it was 0.03 µg/mL; with Escherichia coli [5], 0.5 µg/mL; in the series on Klebsiella pneumoniae [7], 2 µg/mL; with Klebsiella pneumoniae [10] it was 0.06 µg/mL. Also, the figures for the Activity in the series on Escherichia coli [11] and in the series with Escherichia coli [12] were 0.03 µg/mL and 0.12 µg/mL, respectively. Further, the IC50 in [3] is 687 nM; in series [6], 14 nM; in series [8], 33 nM; in series [9] it was 12 nM.

Take `CCC(=O)N[C@H]1Cc2cccc(C(=O)OCOC(=O)OC(C)C)c2OB1O`: the bioavailability in [13] came to 23%.

As for `CC(F)(F)CCC(=O)N[C@H]1Cc2cccc(C(=O)O)c2OB1O`, the Activity amounted to 0.5 µg/mL in the series with Escherichia coli [1]; 4 µg/mL in the series with Klebsiella pneumoniae [2]; 0.12 µg/mL in the series on Klebsiella pneumoniae [4]; 1 µg/mL with Escherichia coli [5]; 4 µg/mL in the series on Klebsiella pneumoniae [7]; 0.03 µg/mL in the series on Klebsiella pneumoniae [10]. In addition, the Activity with Escherichia coli [11] was 0.03 µg/mL; in the series on Escherichia coli [12], 0.25 µg/mL. Further, the IC50 worked out at 2390 nM in series [3], 7 nM in series [6] and 41 nM in [8].

`CCC(=O)N[C@H]1Cc2cccc(C(=O)OCOC(=O)C(C)C)c2OB1O` came in with a bioavailability in series [13] of 38%.

In turn, `CCCC(=O)N[C@H]1Cc2cccc(C(=O)OCOC(=O)C(C)(C)C)c2OB1O` yielded a F in series [14] (3 mg/kg) of 31%.

`NC(=O)CCC(=O)N[C@H]1Cc2cccc(C(=O)O)c2OB1O`: the Activity in the series on Escherichia coli [1] is 0.12 µg/mL; in the series on Klebsiella pneumoniae [2], 2 µg/mL; in the series on Klebsiella pneumoniae [4], 0.016 µg/mL; with Escherichia coli [5] it was 1 µg/mL; in the series with Klebsiella pneumoniae [7], 0.5 µg/mL; in the series with Klebsiella pneumoniae [10], 0.12 µg/mL. Further, the Activity in the series on Escherichia coli [11] was 2 µg/mL; in the series on Escherichia coli [12], 0.06 µg/mL. For the same compound, the IC50 in [3] came out at 1790 nM; in series [6], 6 nM; in [8] it was 69 nM; in series [9] it was 514 nM.

With `CCCC(=O)N[C@H]1Cc2cccc(C(=O)O)c2OB1O`, the Activity came to 0.12 µg/mL with Escherichia coli [1]; 1 µg/mL with Klebsiella pneumoniae [2]; 0.03 µg/mL in the series with Klebsiella pneumoniae [4]; 0.5 µg/mL with Escherichia coli [5]; 1 µg/mL in the series with Klebsiella pneumoniae [7]; 0.12 µg/mL with Klebsiella pneumoniae [10]. The Activity with Escherichia coli [11] was determined as 0.016 µg/mL; with Escherichia coli [12], 0.25 µg/mL. Also, the IC50 in series [3] stood at 426 nM; in [6], 9 nM; in series [8], 93 nM; in series [9] it was 36 nM.

As to `C#CCCC(=O)N[C@H]1Cc2cccc(C(=O)O)c2OB1O`, the Activity in the series on Escherichia coli [1] was 0.25 µg/mL; in the series with Klebsiella pneumoniae [2] it was 2 µg/mL; in the series with Klebsiella pneumoniae [4], 0.06 µg/mL; in the series on Escherichia coli [5], 1 µg/mL; in the series with Klebsiella pneumoniae [7] it was 4 µg/mL; in the series on Klebsiella pneumoniae [10], 0.06 µg/mL. In addition, the Activity with Escherichia coli [11] was determined as 1 µg/mL; in the series on Escherichia coli [12] it was 0.5 µg/mL. Moreover, the IC50 in [3] was determined as 627 nM; in series [6], 6 nM; in series [8], 31 nM; in series [9], 17 nM.

Consider `CC(C)(C)C(=O)OCOC(=O)c1cccc2c1OB(O)[C@@H](NC(=O)CCNS(C)(=O)=O)C2`, for which the bioavailability in series [14] was less than 5%.

Regarding `CC(C)(C)C(=O)OCOC(=O)c1cccc2c1OB(O)[C@@H](NC(=O)CCC#N)C2`, the bioavailability in series [13] (setting [15]) came to 20%.

For the origin of these results see ChEMBL document CHEMBL5034013, “Discovery of VNRX-7145 (VNRX-5236 Etzadroxil): An Orally Bioavailable β-Lactamase Inhibitor for Enterobacterales Expressing Ambler Class A, C, and D Enzymes” (J Med Chem, 2021).
